Results on eight compounds are retold here after ChEMBL document CHEMBL1125887, “Nucleosides and nucleotides. 94. Radical deoxygenation of tert-alcohols in 1-(2-C-alkylpentofuranosyl) pyrimidines: synthesis of (2'S)-2'-deoxy-2'-C-methylcytidine, an antileukemic nucleoside” (J Med Chem, 1991).

≈ marks a conversion by molar mass, not a printed value.

The subject of one assay is L1210. In words: Concentration required for 50% inhibition of cell growth of L1210 leukemic cell lines in mouse. Format: functional, cell-based. In short, it runs like this: (§1)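 MTT growth assay: each tumor cell line seeded at 1 × 10^4 cells/well and incubated with or without test compound for 72 h. MTT was then added and OD at 570 nm was read. % inhibition = [1 − OD(sample well)/OD(control well)] × 100. IC50 is the concentration in μg/mL giving 50% inhibition of cell growth.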

For a further assay, the system named is T-24. In words: Concentration required for 50% inhibition of human bladder transitional-cell carcinoma T24 solid cell lines.
Another assay has as its system U-937. Put plainly: Concentration required for 50% inhibition of cell growth of U937 leukemic cell lines in human. Format: functional, cell-based. In short, it runs like this:
as §1

The subject of the next assay is MOLT-4. Put plainly: Concentration required for 50% inhibition of cell growth of MOLT-4 leukemic cell lines in human. In kind it is functional, cell-based. In short, it runs like this:
as §1

Assay [1] relates to KATO III stomach cancer cell line. In words: Concentration required for 50% inhibition of human […] carcinoma KATO III solid cell lines. In kind it is functional, cell-based. In short, it runs like this:
as §1

For another assay, the system named is PC10. In words: Concentration required for 50% inhibition of human lung squamous cell carcinoma PC10 solid cell lines. In kind it is functional, cell-based. In short, it runs like this: as §1
The subject of another assay is PC-14. In words: Concentration required for 50% inhibition of human lung squamous cell carcinoma PC14 solid cell lines. Format: functional, cell-based. In short, it runs like this: as §1
A further assay deals with HL-60. Put plainly: Concentration required for 50% inhibition of cell growth of HL60 leukemic cell lines in human. Format: functional, cell-based. In short, it runs like this:
as §1

The next assay has as its system TE-2. Put plainly: Concentration required for 50% inhibition of human […] squamous cell carcinoma TE2 solid cell lines. In kind it is functional, cell-based. In short, it runs like this:
as §1

For the next assay, the system named is CCRF-CEM. In words: Concentration required for 50% inhibition of cell growth of CCRF CEM leukemic cell lines in human. Format: functional, cell-based. In short, it runs like this:
as §1

A further assay has as its system SW480. Put plainly: Concentration required for 50% inhibition of human […] carcinoma SW 480 solid cell lines. Format: functional, cell-based. In short, it runs like this: as §1
The next assay concerns K562. In words: Concentration required for 50% inhibition of cell growth of K562 leukemic cell lines in human. In kind it is functional, cell-based. In short, it runs like this: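 Tumour cells seeded at 1 × 10^4/well were grown with or without test compound for 72 h. MTT was then added and OD at 570 nm read. % inhibition = [1 − OD(sample)/OD(control)] × 100. IC50 is the concentration in μg/mL giving 50% growth inhibition.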

One may read the IC50 as the concentration at which inhibition is half-maximal. Lower therefore signals inhibition by little substance. As to `C[C@@H]1[C@H](O)[C@@H](CO)O[C@H]1n1ccc(N)nc1=O`, in the assay with L1210, the 50% inhibitory concentration (IC50) turned out to be 40 µg/mL (≈ 166 µM).
`C[C@H]1[C@H](O)[C@@H](CO)O[C@H]1n1ccc(N)nc1=O`: the IC50 in the assay with T-24 is 1.1 µg/mL (≈ 4.56 µM); in the assay with U-937, 0.38 µg/mL (≈ 1.58 µM); in the assay on MOLT-4 it was 0.032 µg/mL (≈ 0.133 µM); with L1210 it was 0.26 µg/mL (≈ 1.08 µM); in assay [1], greater than 100 µg/mL; in the assay with PC10 it was 81.8 µg/mL (≈ 339 µM). Besides, the 50% inhibitory concentration (IC50) in the assay with PC-14 is greater than 100 µg/mL; in the assay on HL-60, 0.65 µg/mL (≈ 2.69 µM); in the assay with TE-2, greater than 100 µg/mL; in the assay with CCRF-CEM, 0.15 µg/mL (≈ 0.622 µM); in the assay with SW480, greater than 100 µg/mL; in the assay on K562 it was 2.2 µg/mL (≈ 9.12 µM).
Turning to `C[C@]1(O)[C@H](O)[C@@H](CO)O[C@H]1n1ccc(N)nc1=O`, the IC50 with L1210 was greater than 100 µg/mL.
`C[C@@]1(O)[C@H](O)[C@@H](CO)O[C@H]1n1ccc(N)nc1=O` registered an IC50 in the assay with L1210 of 12 µg/mL (≈ 46.6 µM).
Consider `Cc1cn([C@@H]2O[C@H](CO)C(O)[C@H]2C)c(=O)[nH]c1=O` (some centres not stated), for which, in the assay on L1210, the half-inhibitory concentration (IC50) came to 32 µg/mL (≈ 125 µM).
In the assay on L1210, `CC[C@@H]1C(O)[C@@H](CO)O[C@H]1n1ccc(N)nc1=O` (some centres not stated) yielded a half-maximal inhibitory concentration (IC50) greater than 100 µg/mL.
On to `Nc1ccn([C@@H]2O[C@H](CO)[C@@H](O)[C@@H]2O)c(=O)n1` [CYTARABINE], for which the half-inhibitory concentration (IC50) was greater than 100 µg/mL with T-24; 0.31 µg/mL (≈ 1.27 µM) in the assay with U-937; greater than 100 µg/mL in assay [1]; greater than 100 µg/mL with PC10; greater than 100 µg/mL with PC-14; greater than 0.1 µg/mL with HL-60. Further, the IC50 in the assay with TE-2 and in the assay with SW480 was greater than 100 µg/mL in each case.
On to `O=c1[nH]cc(F)c(=O)[nH]1` [FLUOROURACIL], for which the IC50 is greater than 100 µg/mL with PC10 and 3.8 µg/mL (≈ 29.2 µM) in the assay on K562.
